High-throughput results: PubChem, several laboratories
EBNA-1 inh: blocks EBNA-1 binding to DNA. actives 0.34% (n = 300,000). EBNA-1 DNA binding, fluorescence polarization. inhibition, % at 14.8 µM; in the data active = inhibition above about 28%
LANA-H2A inh: blocks KSHV LANA binding to histone H2A/H2B. actives 0.6% (n = 320,000). AID 2629. inhibition, % (test concentration not listed). Q9QR71. cell-free LANA-H2A/H2B peptide, fluorescence polarization; in the data active = inhibition mostly above about 10%, no sharp cut-off; inactive = mostly below about 6.7%
ZTA DNA inh: blocks Epstein-Barr virus ZTA, an EBNA-1 counter-screen | actives 0.15% (n = 320,000) | P03206 | AID 2234 | inhibition, % at 11 µM | ZTA-DNA binding, fluorescence polarization; in the data active = inhibition above about 33%
A1 inh: inhibitors of the anti-apoptotic protein A1, read as caspase activation; MEF A1-2A-BIM cells, Caspase-Glo 3/7 luminescence, 3 h; percent of clofoctol response, vehicle zero; actives 0.066% (n = 330,000); caspase activation, % (concentration not given with the values);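 active = over half of replicate activation scores above 10%, or exactly half above 10 with the replicate mean above 10; inconclusive = replicate mean below 10 yet half the replicates above 10; inactive = over half of replicates below 10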
CSN inh: blocks human CSN-mediated cullin deneddylation | Purified CSN, SCF-Nedd8-OG deneddylation, fluorescence polarization | Q92905 | actives 0.38% (n = 360,000) | inhibition, % at 12.5 µM;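 active = pattern-corrected inhibition above about 35%, with an unprinted fluorescence ratio check between 0.5 and 1.5, limit read from the data, passing the limit was not always enough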;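 note: 0% = enzyme with substrate and 100% = substrate without enzyme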
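Test system: Human Csn5 produced in HEK293T cells | Compound: 12.5 µM single point | Times: 90 min, room temperature | Signal: Fluorescence polarization readout | Read-out basis: % inhibition of substrate cleavage by Csn5 | Controls: no-enzyme wells high, enzyme-with-substrate wells low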
HNF4A DNA FP: change in binding of human HNF4 alpha to DNA. P41235. HNF4a-FITC DNA binding, fluorescence polarization, 1 h. activity change, % at 10 µM. actives 0.3% (n = 360,000). AID 1224865; in the data active = activity change above about 30%, passing the limit was not always enough
CSN deneddyl val: Csn5 (human) deneddylation inhibition, single-concentration validation; actives 62% (n = 540); shares compounds with CSN inh; inhibition, % at 16.6 µM; Csn5 deneddylation of SCF-Nedd8OG, fluorescence polarization, 90 min; AID 720654; in the data active = inhibition above about 50%;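 note: 0% = DMSO with enzyme and 100% = no enzyme wells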
MMP2 cntr CSN: MMP-2 (human) inhibition, counter-screen for CSN hits. shares compounds with CSN inh. recombinant MMP-2, FRET substrate fluorescence, 60 min. inhibition, % at 16.6 µM. actives 33% (n = 540). AID 720655;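 active = corrected plate-normalized z-score of 5 or more, or -5 or less, or inhibition of 15% or more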;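 note: plate controls were DMSO wells with enzyme for no effect and buffer wells lacking MMP-2 for full effect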
Target sequence (P08253 whole entry, looked up): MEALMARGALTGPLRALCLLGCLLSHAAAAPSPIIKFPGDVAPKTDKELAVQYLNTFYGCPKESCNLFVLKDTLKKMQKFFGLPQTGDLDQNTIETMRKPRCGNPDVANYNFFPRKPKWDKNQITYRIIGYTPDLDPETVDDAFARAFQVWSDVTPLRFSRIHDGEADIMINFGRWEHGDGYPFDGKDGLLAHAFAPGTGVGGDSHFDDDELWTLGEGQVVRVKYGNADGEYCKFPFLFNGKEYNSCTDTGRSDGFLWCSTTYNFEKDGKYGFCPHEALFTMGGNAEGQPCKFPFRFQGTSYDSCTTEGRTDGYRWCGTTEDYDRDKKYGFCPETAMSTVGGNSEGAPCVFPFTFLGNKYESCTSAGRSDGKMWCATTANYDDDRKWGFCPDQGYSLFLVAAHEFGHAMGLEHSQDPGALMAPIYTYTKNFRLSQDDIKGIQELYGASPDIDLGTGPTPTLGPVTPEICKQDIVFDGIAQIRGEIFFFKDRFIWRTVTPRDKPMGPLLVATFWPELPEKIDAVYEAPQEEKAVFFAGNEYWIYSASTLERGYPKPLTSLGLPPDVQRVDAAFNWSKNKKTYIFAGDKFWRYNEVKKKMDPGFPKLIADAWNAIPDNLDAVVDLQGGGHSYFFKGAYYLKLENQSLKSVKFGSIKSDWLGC
Thrombin cntr: counter-screen for CSN deneddylation inhibitors: bovine thrombin inhibition | shares compounds with CSN inh | bovine thrombin cleavage of Ub4-pepOG, fluorescence polarization | inhibition, % at 16.6 µM | actives 49% (n = 540);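 active = inhibition at or above a set limit, with a fluorescence interference ratio between 0.5 and a set maximum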
An asterisk follows results filed as active; ? = inconclusive; · = not tested or not shown. Compounds with a hit are over-represented: about 1.5% of the library has one in this group of screens.

SMILES	EBNA-1 inh	LANA-H2A inh	ZTA DNA inh	A1 inh	CSN inh	HNF4A DNA FP	CSN deneddyl val	MMP2 cntr CSN	Thrombin cntr
O=C1S/C(=C/c2ccc(N3CCOCC3)o2)C(=O)N1Cc1ccc(F)cc1	-10.3	-1.4	-3.8	0.5	132.0	187.1	·	·	·
O=C(Nc1ccc2c(c1)OCCO2)C(C1CC1)N1CCN(c2ccc(C(F)(F)F)cn2)CC1 (stereo not drawn)	·	·	·	·	-2.6	-3.8	·	·	·
CC(=O)Nc1ccc(C=NNc2ccc([N+](=O)[O-])cc2S(=O)(=O)Nc2ccccc2C(=O)O)cc1	·	-3.3	·	0.5	12.1	14.0	·	·	·
Cc1ccc2[nH]c(=O)c(CN(CCc3ccccc3)C(c3nnnn3Cc3ccco3)C(C)C)cc2c1 (stereo not drawn)	-0.2	3.2	-8.4	-1.6	38.1*	9.5	87.8*	1.3	14.3
N#Cc1ccc(-c2ccccc2)nc1SCC(=O)c1cccc(Cl)c1	2.4	-1.9	9.6	-0.5	3.5	3.9	·	·	·
Cc1ccc(CNC(=O)C2CCC(=O)N(Cc3ccccc3F)C2)s1 (stereo not drawn)	-24.4	-0.5	-7.3	0.3	0.2	0.0	·	·	·
COc1ccc(CCC(=O)OCC(=O)NC2CCCC2)cc1OC	·	·	·	·	8.1	2.2	·	·	·
O=C(O)CCCN1C(=O)/C(=C\C(Cl)=C\c2ccccc2)SC1=S	·	-0.5	·	1.9	39.8*	-7.3	75.2*	29.6*	-2.6
CCOC(=O)N1CCN(C(=O)/C=C/c2ccc([N+](=O)[O-])cc2)CC1	7.0	-6.8	-2.2	0.0	-1.1	2.3	·	·	·
Cc1occc1C(=O)/C(C#N)=C/c1ccc(O)c(Br)c1	1.5	-4.6	-1.6	-7.3	40.2*	14.8	40.7	-25.2	57.1*
CN1C(=S)N(c2cccnc2)C(=O)/C1=C\c1ccc(N(C)C)cc1	·	·	·	·	46.8*	75.9*	67.8*	-9.8	21.9*
Cc1cc(NC(=O)/C(C#N)=C/c2ccco2)n(-c2ccccc2)n1	-2.1	-1.9	-11.7	0.2	1.9	-0.8	·	·	·
CCCCCCCCCCCCC/C=C/[C@@H](O)[C@@H](N)CO	3.0	-5.1	15.4	-0.3	41.3*	29.4	3.4	5.2	-3.1
O=C1c2cccc3c(Nc4ccccc4Cl)c([N+](=O)[O-])cc(c23)C(=O)N1CCO	8.1	-5.2	-4.3	-0.3	-5.1	1.5	·	·	·
CC1CCc2cc(F)ccc2N1C(=O)c1ccc2c(c1)OCO2 (stereo not drawn)	-0.3	4.5	3.4	0.3	1.5	2.8	·	·	·
COc1ccc(O)c(/C=N/NC(=O)c2c(C)nnn2-c2nonc2N)c1	-7.5	-1.5	-0.1	0.5	87.8*	41.4*	-7.8	33.3*	7.7
COC1=C/C(=C/c2c(N)n3cc(C)sc3nc2=O)C=CC1=O	-4.7	-2.2	13.8	1.4	77.7*	66.3*	65.9*	-7.7	62.2*
O=c1[nH]c(=S)[nH]c2c1C(c1ccc(Br)cc1)c1c([nH]c(=S)[nH]c1=O)O2	30.9*	-6.5	66.6*	-0.6	83.9*	-63.6	50.1*	32.6*	84.8*
COc1ccc(C2(O)CCN(CC(=O)Nc3nccs3)CC2)c(OC)c1	4.2	-10.1	-13.6	0.6	0.0	0.3	·	·	·
CC(C)(C)OC(=O)NCc1n[nH]c(=S)n1C1CC1	-8.4	-4.8	-1.6	1.1	-1.6	-0.4	·	·	·
O=C(NC(=S)N1CCCCC1CO)c1cc(Br)ccc1Cl (stereo not drawn)	·	·	·	·	2.0	4.7	·	·	·
N#CC(=Cc1ccc(-c2ccccc2)cc1)C(=O)c1ccccc1	·	·	·	·	10.7	-2.3	·	·	·
O=C(CCc1nc2ccccc2[nH]c1=O)N/N=C/c1ccccc1	-4.7	-0.1	6.1	0.6	9.1	3.2	·	·	·
CC(C)(C)C(=O)Nc1nnc([C@H]2C[C@H](O)[C@@H](CO)O2)s1	·	·	·	·	-0.9	-2.0	·	·	·
O=[N+]([O-])c1cc2oc3c(c2c(C=NCc2ccccc2)c1O)CCCC3	7.5	1.0	3.1	0.5	73.7*	32.7	81.7*	-0.5	18.3*
SMILES	EBNA-1 inh	LANA-H2A inh	ZTA DNA inh	A1 inh	CSN inh	HNF4A DNA FP	CSN deneddyl val	MMP2 cntr CSN	Thrombin cntr
Cc1ccc(N=Cc2sc(O)c3ccccc23)cc1	-7.8	-17.9	10.8	-7.8	40.4*	77.2	82.5*	-10.4	57.0*
Cc1cc(Br)cn2c(Cc3ccccc3)c(-c3ccccc3)nc12	·	·	·	·	0.0	-0.7	·	·	·
O=C(CSc1nc(-c2ccc(F)cc2)nc2c1Cc1ccccc1O2)Nc1cccc(C(=O)O)c1	·	·	·	·	42.7*	-87.0	6.2	30.1*	5.7
Cc1nn(-c2cc(C(F)(F)F)ccc2Cl)c2nc(C(Cl)(Cl)Cl)[nH]c(=O)c12	5.4	-1.2	8.2	-0.2	3.8	1.5	·	·	·
CCOC(=O)c1ccc(N2C(=O)C(O)=C(C(C)=O)C2c2ccc([N+](=O)[O-])cc2)cc1 (stereo not drawn)	-9.5	-2.4	-0.1	0.0	-1.2	1.6	·	·	·
Nn1c(SCC(=O)Nc2ccc(F)cc2F)nnc1C1CCCCC1	-1.8	7.3	-1.2	0.8	2.8	4.9	·	·	·
COc1ccc(C2C=C(c3ccccc3)Nc3nc(CCCO)nn32)cc1 (stereo not drawn)	-1.7	-0.1	1.7	0.3	·	·	·	·	·
O=C1NC(=S)S/C1=C/c1ccc(N2CCOCC2)o1	1.7	3.1	8.8	1.0	118.3*	114.8	100.1*	-25.0*	-50.5
O=[N+]([O-])c1ccc(N/N=C/c2sc(N3CCOCC3)nc2-c2ccccc2)c(S(=O)(=O)Nc2ccccc2Cl)c1	·	·	·	·	51.5*	60.3*	82.9*	-3.6	36.1*
CN(C)c1ccc2nc3ccc(=O)cc-3sc2c1	·	·	·	·	54.7*	-17.6	103.8*	25.7*	14.2
CC(=O)c1ccc(-c2c(CCO)sc3ccccc23)cc1	·	·	·	·	4.2	3.4	·	·	·
O=C(O)CCCN1C(=O)/C(=C/C=C/c2ccco2)SC1=S	45.5*	4.1	87.7*	-0.4	39.5*	-55.7	44.7	44.0*	21.6*
CC1=CC(C)(C)NC(=S)N1c1cccc(Cl)c1	·	·	·	·	-2.0	0.9	·	·	·
